Data: ChEMBL document CHEMBL4219101, “Discovery of 18β-glycyrrhetinic acid conjugated aminobenzothiazole derivatives as Hsp90-Cdc37 interaction disruptors that inhibit cell migration and reverse drug resistance” (Bioorg Med Chem, 2018)
Calls of active or inactive are those of the source. The rule behind the calls is not given here.

Key:
[1] = Inhibition of His-tagged full-length Hsp90 (unknown origin)/GST-tagged Cdc37M (unknown origin) interaction after 1 hr by HTRF assay; design: species or system Homo sapiens
Procedure, shortened: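 TR-FRET in PBS containing 400 mM KF, pH 7.3. His-tagged full-length Hsp90 and GST-Cdc37M, each 250 nM final, incubated with compound for 1 h at 37 °C. Anti-GST-Cryptate and anti-6His-XL665 then added for a further 0.5 h at 37 °C. Excitation 320 nm, emission 665/620 nm, reported as ratio ×10,000. Negative and blank controls run in each assay.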

[2] = Inhibition of HSP90/Cdc37 interaction in human doxorubicin-resistant NCI-H460 cells assessed as reduction in cell proliferation after 48 hrs by MTT assay; settings: NCI-H460, 48 h
Procedure, shortened: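 Cells in log phase seeded at about 1.0 × 10^5 cells/mL in 96-well plates, left 12 h at 37 °C, 5% CO2. Compounds dissolved in DMSO, added at 2.5, 5, 10, 20 and 50 µM, 48 h exposure. Absorbance read at 570/630 nm dual wavelength. Survival expressed relative to negative control. IC50 by Bliss method (n = 5), tests done in triplicate.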

Homo sapiens = organism: Homo sapiens; assay: Inhibition of HSP90/Cdc37 interaction assessed as reversal of drug resistance by measuring ratio of IC50 for human doxorubicin-resistant NCI-H460 cells to IC50 for human NCI-H460 cells
Procedure, shortened: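 Resistance factor is the ratio of IC50 in NCI-H460/DOX cells to IC50 in parental NCI-H460 cells. […] Values are mean ± SD of five separate experiments. Doxorubicin serves as the positive control.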

A549 [3] = assay: Inhibition of Hsp90/Cdc37 interaction in human A549 cells assessed as downregulation of Cdc37 in immunoprecipitated HSP90 complex at 5 to 10 uM after 24 hrs by Western blot analysis; format: cell-based
Procedure, shortened: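 A549 cells exposed to 5 and 10 µM for 24 h, geldanamycin 10 µM as comparator. Lysis in 20 mM Tris-HCl pH 7.4, 25 mM NaCl, 2 mM DTT, 20 mM Na2MoO4, 0.1% NP-40 and protease inhibitors. 500 µg protein immunoprecipitated overnight at 4 °C with anti-Hsp90 antibody, captured on protein G agarose, washed five times and boiled. Cdc37 and Hsp90 detected by Western blot, with input also blotted.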

[4] = target: Heat shock protein HSP 90-alpha/Hsp90 co-chaperone Cdc37 (Homo sapiens) (UniProt P07900+Q16543); assay: Inhibition of HSP90alpha/Cdc37 interaction in human A549 cells assessed as upregulation of HSP90alpha expression at 5 to 10 uM after 24 hrs by Western blot analysis; format: cell-based
Procedure, shortened: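 A549 cells exposed for 24 h, with geldanamycin as comparator. Whole-cell lysates separated by SDS-PAGE and immunoblotted for the named proteins. β-actin used as reference.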

A549 [5] = assay: Cell cycle arrest in human A549 cells assessed as accumulation at G2 phase at 5 uM after 48 hrs by propidium iodide staining-based flow cytometry (reference value: 10.22%); format: functional
A549 [6] = assay: Cell cycle arrest in human A549 cells assessed as accumulation at S phase at 5 uM after 48 hrs by propidium iodide staining-based flow cytometry (reference value: 19.62%); format: functional
A549 [7] = assay: Cell cycle arrest in human A549 cells assessed as accumulation at S phase after 48 hrs by propidium iodide staining-based flow cytometry; format: functional
A549 [8] = assay: Induction of apoptosis in human A549 cells assessed as downregulation of Bcl2 protein expression after 24 hrs by Western blot analysis; format: functional, cell-based
Procedure, shortened: (§1)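 A549 cells exposed to 5 and 10 µM for 24 h. Lysates cleared at 20000g, protein quantified by BCA and equal amounts run on 12% SDS-PAGE, then transferred to PVDF. Blocked in 5% skim milk in TBST. Probed overnight at 4 °C with antibodies to Bcl-2, Bax, caspase-9, caspase-3 and β-actin (loading reference). Chemiluminescent detection. Three independent experiments.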

A549 [9] = assay: Induction of apoptosis in human A549 cells assessed as upregulation of cleaved caspase-9 protein expression after 24 hrs by Western blot analysis; format: functional, cell-based; procedure, shortened: as §1
A549 [10] = assay: Induction of apoptosis in human A549 cells after 24 hrs by Annexin-V FITC/propidium iodide staining based flow cytometry
A549 [11] = assay: Induction of apoptosis in human A549 cells assessed as viable cells at 10 uM after 24 hrs by Annexin-V FITC/propidium iodide staining based flow cytometry (reference value: 97.6%); settings: A549, 24 h
A549 [12] = assay: Induction of apoptosis in human A549 cells assessed as necrotic cells at 5 uM after 24 hrs by Annexin-V FITC/propidium iodide staining based flow cytometry (reference value: 2.32%)
A549 [13] = assay: Induction of apoptosis in human A549 cells assessed as early apoptotic cells at 5 uM after 24 hrs by Annexin-V FITC/propidium iodide staining based flow cytometry (reference value: 0.080%)

Heat shock protein HSP 90-alpha/Hsp90 co-chaperone Cdc37 (Homo sapiens), sequence (Q16543 whole entry, looked up, other chains not shown): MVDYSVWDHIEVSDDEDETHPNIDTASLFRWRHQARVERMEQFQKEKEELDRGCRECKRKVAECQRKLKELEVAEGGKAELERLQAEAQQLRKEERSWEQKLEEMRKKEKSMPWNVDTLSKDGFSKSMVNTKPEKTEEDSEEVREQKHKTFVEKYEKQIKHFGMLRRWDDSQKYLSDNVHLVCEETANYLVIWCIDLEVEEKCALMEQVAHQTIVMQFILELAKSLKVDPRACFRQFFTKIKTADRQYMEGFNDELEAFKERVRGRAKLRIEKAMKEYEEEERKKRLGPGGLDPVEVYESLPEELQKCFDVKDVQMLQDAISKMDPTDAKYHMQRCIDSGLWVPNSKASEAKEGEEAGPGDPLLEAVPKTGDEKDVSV

- IC50 [1]: 0.14 µM
- Ratio IC50 (Homo sapiens): 1.36
- inhibition [4]: Active
SMILES: CCOC(=O)[C@@]1(C)CC[C@]2(C)CC[C@]3(C)C(=CC(=O)[C@@H]4[C@@]5(C)CC[C@H](OC(=O)CCC(=O)Nc6nc7ccc(F)cc7s6)C(C)(C)[C@@H]5CC[C@]43C)[C@@H]2C1
- IC50 [2]: 10.1 µM
- inhibition (A549 [3]): Active
- Activity (A549 [5]): 12.98%
- Activity (A549 [6]): 34.09%
- Activity (A549 [7]): Dose-dependent effect
- Activity (A549 [8]): Dose-dependent effect
- Activity (A549 [9]): Dose-dependent effect
- Activity (A549 [10]): Dose-dependent effect
- viability at 10 µM (A549 [11]): 78.8%
- Activity (A549 [12]): 2.18%
- Activity (A549 [13]): 8.45%
